# Test results: ChEMBL document CHEMBL5303300, “EUbOPEN Chemogenomics Library - Multiplex” (2023)
# Several values for one entry are separate records, joined by “and”; a condition that tells them apart may be missing. Equal values may be shown once.
# Tested on: U2OS
# Assay: Multiplex assay against U2OS
# Type: toxicity, cell-based
# Conditions: human, number of replicates 2
# Procedure, shortened: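 On a CQ1 microscope at 37°C and 5% CO2, live cells were imaged after compound addition. They had been stained at seeding with Hoechst33342, BioTracker Green Microtubule Cytoskeleton Dye, MitoTracker Red and Annexin V Alexa Fluor 680. CellPathfinder machine-learning gating assigned cells to Hoechst high-intensity objects or normal cells, normal cells to healthy, pyknosed or fragmented nuclei, and pyknosed cells to mitotic or apoptotic. Tubulin, mitochondrial-mass and membrane-permeability phenotypes are per cents of healthy-nucleus cells.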
# [1] = 12 h, 1 µM, compound concentration 1 uM
# [2] = 12 h, 10 µM, compound concentration 10 uM
# [3] = 24 h, 1 µM, compound concentration 1 uM
# [4] = 24 h, 10 µM, compound concentration 10 uM
# [5] = 48 h, 1 µM, compound concentration 1 uM
# [6] = 48 h, 10 µM, compound concentration 10 uM
smiles,measurement,setting,value
Cc1cc(C2CCCNC2)ccc1Nc1ncc(Br)c(NCc2cccc3c2C(C)(C)C(=O)N3)n1 (stereo unspecified),Population Apoptotic (%),[1],50% and 63%
same,Population Healthy Nuclei (%),[1],57% and 78%
same,Population Hoechst High Intensity Objects (%),[1],0%
same,Population Membrane Permeable-Phenotype (%),[1],31% and 29%
same,Population Mitochondria Different-Phenotype (%),[1],9% and 19%
same,Population Mitotic Cells (%),[1],50% and 36%
same,Population Normal (%),[1],100%
same,Population Pyknosed Nuclei (%),[1],10% and 11%
same,Population Tubulin-Different-Phenotype (%),[1],65% and 44%
same,Total Cell Count,[1],56 and 99
same,Population Apoptotic (%),[2],82% and 73%
same,Population Fragmented Nuclei (%),[2],28% and 14%
same,Population Healthy Nuclei (%),[2],42% and 69%
same,Population Hoechst High Intensity Objects (%),[2],0%
same,Population Membrane Permeable-Phenotype (%),[2],24% and 20%
same,Population Mitochondria Different-Phenotype (%),[2],56% and 54%
same,Population Mitotic Cells (%),[2],17% and 26%
same,Population Normal (%),[2],100%
same,Population Pyknosed Nuclei (%),[2],28% and 16%
same,Population Tubulin-Different-Phenotype (%),[2],88% and 83%
same,Population Apoptotic (%),[3],70% and 51%
same,Population Healthy Nuclei (%),[3],54% and 72%
same,Population Hoechst High Intensity Objects (%),[3],1% and 0%
same,Population Membrane Permeable-Phenotype (%),[3],17% and 15%
same,Population Mitochondria Different-Phenotype (%),[3],34% and 21%
same,Population Mitotic Cells (%),[3],30% and 48%
same,Population Normal (%),[3],98% and 100%
same,Population Pyknosed Nuclei (%),[3],18% and 21%
same,Population Tubulin-Different-Phenotype (%),[3],75% and 58%
same,Total Cell Count,[3],54 and 125
same,Population Apoptotic (%),[4],88% and 66%
same,Population Fragmented Nuclei (%),[4],27% and 10%
same,Population Hoechst High Intensity Objects (%),[4],0%
same,Population Membrane Permeable-Phenotype (%),[4],66% and 31%
same,Population Mitochondria Different-Phenotype (%),[4],66% and 61%
same,Population Mitotic Cells (%),[4],12% and 33%
same,Population Normal (%),[4],100% and 99%
same,Population Pyknosed Nuclei (%),[4],53% and 25%
same,Population Tubulin-Different-Phenotype (%),[4],88% and 82%
same,Population Apoptotic (%),[5],87% and 70%
same,Population Fragmented Nuclei (%),[5],8% and 20%
same,Population Healthy Nuclei (%),[5],74% and 64%
same,Population Hoechst High Intensity Objects (%),[5],0% and 1%
same,Population Membrane Permeable-Phenotype (%),[5],13% and 14%
same,Population Mitochondria Different-Phenotype (%),[5],16% and 21%
same,Population Mitotic Cells (%),[5],12% and 30%
same,Population Normal (%),[5],100% and 98%
same,Population Pyknosed Nuclei (%),[5],17% and 15%
same,Population Tubulin-Different-Phenotype (%),[5],63% and 46%
same,Total Cell Count,[5],175 and 65
same,Population Apoptotic (%),[6],91% and 87%
same,Population Fragmented Nuclei (%),[6],19% and 8%
same,Population Hoechst High Intensity Objects (%),[6],0% and 2%
same,Population Membrane Permeable-Phenotype (%),[6],100% and 43%
same,Population Mitochondria Different-Phenotype (%),[6],50% and 83%
same,Population Mitotic Cells (%),[6],8% and 12%
same,Population Normal (%),[6],100% and 97%
same,Population Pyknosed Nuclei (%),[6],76% and 43%
same,Population Tubulin-Different-Phenotype (%),[6],100% and 82%
COc1nc2ccc([C@@](O)(c3ccc(Cl)cc3)c3cncn3C)cc2c(Cl)c1Cc1ccc(-n2cccn2)cc1 [JNJ-53721590],Population Healthy Nuclei (%),[1],56% and 85%
same,Population Hoechst High Intensity Objects (%),[1],0%
same,Population Membrane Permeable-Phenotype (%),[1],5% and 1%
same,Population Mitochondria Different-Phenotype (%),[1],0% and 20%
same,Population Normal (%),[1],100%
same,Population Pyknosed Nuclei (%),[1],16% and 10%
same,Population Tubulin-Different-Phenotype (%),[1],23% and 37%
same,Population Apoptotic (%),[2],74% and 57%
same,Population Fragmented Nuclei (%),[2],2% and 12%
same,Population Healthy Nuclei (%),[2],82% and 74%
same,Population Hoechst High Intensity Objects (%),[2],0%
same,Population Membrane Permeable-Phenotype (%),[2],29% and 21%
same,Population Mitochondria Different-Phenotype (%),[2],28% and 56%
same,Population Mitotic Cells (%),[2],25% and 42%
same,Population Normal (%),[2],99% and 100%
same,Population Pyknosed Nuclei (%),[2],14% and 12%
same,Population Tubulin-Different-Phenotype (%),[2],89% and 97%
same,Population Apoptotic (%),[3],50% and 62%
same,Population Fragmented Nuclei (%),[3],20% and 0%
same,Population Healthy Nuclei (%),[3],45% and 85%
same,Population Hoechst High Intensity Objects (%),[3],0%
same,Population Membrane Permeable-Phenotype (%),[3],0% and 1%
same,Population Mitochondria Different-Phenotype (%),[3],6% and 17%
same,Population Mitotic Cells (%),[3],50% and 37%
same,Population Normal (%),[3],100% and 99%
same,Population Pyknosed Nuclei (%),[3],34% and 13%
same,Population Tubulin-Different-Phenotype (%),[3],25% and 42%
same,Population Apoptotic (%),[4],79% and 36%
same,Population Fragmented Nuclei (%),[4],3% and 12%
same,Population Healthy Nuclei (%),[4],78% and 64%
same,Population Hoechst High Intensity Objects (%),[4],0%
same,Population Membrane Permeable-Phenotype (%),[4],34% and 35%
same,Population Mitochondria Different-Phenotype (%),[4],43% and 54%
same,Population Normal (%),[4],99% and 100%
same,Population Pyknosed Nuclei (%),[4],18% and 22%
same,Population Tubulin-Different-Phenotype (%),[4],93%
same,Population Apoptotic (%),[5],70% and 81%
same,Population Healthy Nuclei (%),[5],86% and 54%
same,Population Hoechst High Intensity Objects (%),[5],0%
same,Population Mitochondria Different-Phenotype (%),[5],9% and 13%
same,Population Mitotic Cells (%),[5],29% and 18%
same,Population Normal (%),[5],99% and 100%
same,Population Pyknosed Nuclei (%),[5],10% and 26%
same,Population Apoptotic (%),[6],64% and 85%
same,Population Healthy Nuclei (%),[6],47% and 65%
same,Population Hoechst High Intensity Objects (%),[6],0%
same,Population Membrane Permeable-Phenotype (%),[6],57% and 47%
same,Population Mitochondria Different-Phenotype (%),[6],48% and 34%
same,Population Mitotic Cells (%),[6],35% and 14%
same,Population Normal (%),[6],100% and 99%
same,Population Pyknosed Nuclei (%),[6],24% and 26%
same,Population Tubulin-Different-Phenotype (%),[6],96% and 90%
